Tested on: MS2 coat protein
Test: apparent Kd, MS2 coat protein; higher = weaker binding; RNA-MaP array; FMN 200 µM where present
Procedure, shortened: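 The apparent Kd is the median of filtered binding-curve fits, one per cluster, to green signal normalised to red-channel RNA signal and control-cluster median Fmax. The clusters were on Illumina sequencing chips, and stalled E. coli RNA polymerase had transcribed the designs on them. Titration used SNAP-549-labelled MS2 coat protein from 0.7 or 1.5 nM, doubling to 3 µM, without and then with constant ligand, in 100 mM Tris-HCl pH 7.5, 80 mM KCl, 4 mM MgCl2, BSA, DTT, yeast tRNA and Tween-20.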

[1] = designed as: OFF switch for flavin mononucleotide, no ligand
[2] = ligand present: flavin mononucleotide, designed as: OFF switch for flavin mononucleotide
[3] = designed as: ON switch for flavin mononucleotide, no ligand
[4] = ligand present: flavin mononucleotide, designed as: ON switch for flavin mononucleotide

Row | Sequence | apparent Kd [1] [nM] | apparent Kd [2] [nM] | apparent Kd [3] [nM] | apparent Kd [4] [nM]
1 | UUAUUAUGUGUAGGAUAUGCAUAUUACUAUUAUGCAGAAGGACAUGAGGAUCACCCAUGUAUAUUAUUAUUAUAUAUUAUAUAU | 14.9 | 22.4 |  | 
2 | UUAUUGGGACAGAAGGGCAUUUACAUGAGGAUCACCCAUGUUCAUCAUUGCAGGAUAUGUAUUACAUGAGGAUCAUCUAUGUUA |  |  | 259 | 36.9
3 | UUCAAAUUCGUAGGAUAUGUAUAAAUUAUCUACAUGAGGAUCACCCAUGUUUUCAUUUUAAAUUGACAGAAGGACGUAAUCUUA |  |  | 16.4 | 7.87
4 | UUCAACGAUGAAGGAUAUGUAUAAACAUGAGGACAUGAGGAUCACCCAUGUUGAUCACCCAUGUAGCAGAAGGUCAACAUGAGG |  |  | 360 | 142
5 | UUCAAGGGUUGAGGAUAUCCCGGUUGUGUCCUCAUCCGCCAAGGUACAUGAGGAUCACCCAUGUGGGAGAAGGCAAUACUAGAG | 130 | 182 |  | 
6 | UUCAGCUCGUCAGGAUAUACGUCACUGCGUCAGCAGUGUGGUAAGAUCACAUGAGGAUCACCCAUGUAGAAGGGACGAGCUGAU | 13.7 | 235 |  | 
7 | UUCAUCGAUGAAGGAUAUCUAUGUCCAACAUGAGGAUCACCCAUGUUGAGGAUUACCUAUGUGUAGGAGAAGGUCAAUAUAACU |  |  | 7.02 | 6.28
8 | UUCCUACAUGAGGAUCACCCAUGUGAGGAUAUGCAUCGUAUUAUUCUCGUAUGUAGUAGCAGAAGGCGCAUUGG | 25.9 | 89.6 |  | 
9 | UUCCUGUCAGGAUAUGACUAGAUGCACGAAAGUGUGUUUACUUAGAAGGGACAUGAGGAUCACCCAUGUAGUCC | 35.9 | 33.3 |  | 
10 | UUCGGUGAAGGAUAUAGGGCUCGGUACAUGAGGAUCACCCAUGUUGCUUUAUGUUCCACCCUAGAAGGUUAUCACC | 417 | 370 |  | 
11 | UUCGUGCAGCUUUGCUGUACGCGUACAUGAGGAUCACCCAUGUAGGAUAUAGUAGGCAAAGCUUACUAGAAGGAUAUAGUGAUC | 47.6 | 47.3 |  | 
12 | UUGAACAUAGGAUAUAGUUGUUUGUACAUGAGGAUCACCCAUGUUAUGUAUGUUUUGUUUCUAGAAGGAUGUUGAU | 37.7 | 32.3 |  | 
13 | UUGAACGUCGUAGGAUAUGUAGGAUAUUCCUACAUGAGGAUCACCCAUGUUGACAUGGAAGAAGGACAGAAGGACGAUGUCCAU |  |  | 567 | 7.77
14 | UUGAAGAAUUAAGGAUAUUGAUUACAUAUGUUAAACAUGAGGAUCACCCAUGUGGGUUGCGGUAUCGAGAAGGUAAAUUAAUAG |  |  | 115 | 107
15 | UUGAAGCUCACAGGAUAUCAGUAUGCACGAUCUAGCGCAUUAAUGAACUGCUGAGAAGGGUGAGACAUGAGGAUCACCCAUGUA |  |  | 593 | 209
16 | UUGAAGUCAUCAGGAUAUAGUAUUAAAGACAUUUAUUUUUUCAUACAUGAGGAUCACCCAUGUCGCUAGAAGGGAUUAUAGAUU | 51.8 | 49.2 |  | 
17 | UUGAGGUCAGGAUAUGCAUGGCGGGACUUGCGUCGUGGCGUGCAGAAGGGACAUGAGGAUCACCCAUGUGGAGC | 75.2 | 211 |  | 
18 | UUGCAGUGCGGGUAGGAUAUGUAGGGUGGUACAUGAGGAUCACCCAUGUGUCCACCCUUCGACCGGCAGAAGGGCCUAUCACUGC |  |  | 17.1 | 15.6
19 | UUGCCACAUGAGGAUCACCCAUGUGAGGAUAUGGCCUGUUUGGCGUGAGCUGGUUCUGUCAGAAGGCGCGUGGG | 45.9 | 51.3 |  | 
20 | UUGCCACAUGAGGAUCACCCAUGUGAGGAUAUGGCCUGUUUGGCGUGUGCUGGUUCUGUCAGAAGGCGCGUGGG | 31.6 | 36.5 |  | 
21 | UUGCGCUGUCGAGAGGAUAUGCGGUGUUGGACAUGAGGAUCACCCAUGUUAGCGAUAGCUUUACGGUAGAAGGCUCUUCAGCUGC |  |  | 138 | 56.9
22 | UUGGACGUCGCAGGAUAUGUAGGAUAUUCCUACAUGAGGAUCACCCAUGUUGACAUGGAAGAAGGACAGAAGGACGAUGUCCAU |  |  | 693 | 9.15
23 | UUGGACGUCGUAGGAUAUGUAGGAUAUUCCUACAUGAGGAUCACCCAUGUUGACAGGGAAGAAGGACAGAAGGACGAUGUCCAU |  |  | 17 | 4.01
24 | UUGGACGUCGUAGGAUAUGUAGGAUAUUCCUACAUGAGGAUCACCCAUGUUGACAUGGAAGAAGGACACAAGGACGAUGUCCAU |  |  | 664 | 15.8
25 | UUGGACGUCGUAGGAUAUGUAGGAUAUUCCUACAUGAGGAUCACCCAUGUUGACAUGGAAGAAGGAUAGAAGGACGAUGUCCAU |  |  | 624 | 81.5
26 | UUGGACGUCGUAGGAUAUGUAGGAUAUUCCUACAUGAGGAUCACCCAUGUUGAUAUGGAAGAAGGACAGAAGGACGAUGUCCAU |  |  | 31.8 | 4.64
27 | UUGGACGUCGUAGGAUAUGUAGGAUGUUCCUACAUGAGGAUCACCCAUGUUGACAUGGAAGAAGGACAGAAGGACGAUGUCCAU |  |  | 547 | 27
28 | UUGGACGUCGUAUGAUAUGUAGGAUAUUCCUACAUGAGGAUCACCCAUGUUGACAUGGAAGAAGGACAGAAGGACGAUGUCCAU |  |  | 192 | 6.74

Row | Sequence | apparent Kd [1] [nM] | apparent Kd [2] [nM] | apparent Kd [3] [nM] | apparent Kd [4] [nM]
29 | UUGGACUACGUAGGAUAUGUAGGAUUUUCCUACAUGAGGAUCACCCAUGUUAGCAUGGAAGAAGGACAGAAGGACGUGGUCCAU |  |  | 782 | 79.3
30 | UUGGAGUACGUAGGAUAUGUAGGAUAUUCCUACAUGAGGAUCACCCAUGUAAGCAUGGAAGAAGGACAGAAGGACGUGCUCCAU |  |  | 223 | 14.9
31 | UUGUAGUACGUAGGAUAUCAUUGAGGGUCACCCUGAGAAGGACGUGAGGACAUGAGGAUCACCCAUGUGGAUCACCCAUGUCAU | 282 | 549 |  | 
32 | UUGUAGUGCGUAGGAUAUCAUUGAGGGUCACCCUGAGAAGGACGUGAGGACAUGAGGAUCACCCAUGUGGAUCACCCAUGUCAU | 305 | 462 |  | 
33 | UUGUUGUGUGGAGGAUAUACACUAAUUGUUAGCGUAGAAGGCCACAUGAGGAUCACCCAUGUCCGGGUUACUGCCUAAGGAGUG | 548 | 99.5 |  | 
34 | UUGUUUCGUCAUUAACAUGAGGAUCACCCAUGUAAAGAACCAGAGGAUAUGCAUGUUUGAUUGUAGCAGAAGGCUGAUUGUUGU |  |  | 35.8 | 33.4
35 | UUGUUUUGAAAUUAACAUGAGGAUCACCCAUGUCUUGACACAGAGGAUAUACAUGAAUGUAGGUAGUAGAAGGCUGUUUAGUGU |  |  | 79.5 | 60
36 | UUUAAUUUAAUUAAGAUCACAUGAGGAUCACCCAUGUAAUUAUAGGAUAUCAGCUCGUUUAGAGCUGAGAAGGAUAAUUACAUA | 78.9 | 53.4 |  | 
37 | UUUACAUGAGGAUCACCCAUGUAUAGAACGGUUCAUUAAAGUGAGGAUAUACGAAAUUUAAAAUCGUAGAAGGCACUGGGUACA |  |  | 17 | 19.1
38 | UUUACUAACGAAGGAUAUGGUUACAUGAGGAUCACCCAUGUAUGUAUAUUGAUCUAGUAUUUUAACCAGAAGGUCGUGAUUUUU | 31.6 | 45.3 |  | 
39 | UUUAUAUAGUAAGGAUAUGUAUUAUUUUUUUCAACAGAAGGUACUGACAUGAGGAUCACCCAUGUUUUAGUGUGGGCAUGUAGU | 384 | 450 |  | 
40 | UUUAUAUUCAGAGGAUAUUAAUGUAGUAUAAUAUAAGAAGGCUGUUUGUUUUGUAAAGUUAUUAUACAUGAGGAUCACCCAUGU |  |  | 18.4 | 15.5
41 | UUUAUAUUCAGAGGAUAUUAAUGUUGUAUAAUAUAAGAAGGCUGUUUGUUUUGUAAAGUUAUUAUACAUGAGGAUCACCCAUGU |  |  | 20.6 | 16.9
42 | UUUAUUAAUUAGAAGGCUUGAUGAAUUACAAUAGACAUGAGGAUCACCCAUGUGUAUUCAUGUCAAGAGGAUAUAGUCAUAUAU |  |  | 11.3 | 6.38
43 | UUUCAGCUCACAUGAGGAUCACCCAUGUCGGUUCGCCCGGACAGAAGGCACCCAUGACAAUGCGGUGAGGAUAUGUCAGCAAGG |  |  | 193 | 19.3
44 | UUUCCGCGAGGAUAUGCGGGUUGUGCUUUUCAUUUCUUACAACAUGAGGAUCACCCAUGUAGAAGGUGCUUCUU | 174 | 156 |  | 
45 | UUUCCGCGAGGAUAUGCGGGUUGUGCUUUUCAUUUUUUAUAACAUGAGGAUCACCCAUGUAGAAGGUGCUUCUG | 78.7 | 71.6 |  | 
46 | UUUCCUUGUGUGAGGAUAUACUUGUUUGUGUUUUUGUAGAAGGCACAUGAGGAUCACCCAUGUACUCUUUCCUG | 35.1 | 54.3 |  | 
47 | UUUGUACAUGAGGAUCACCCAUGUCAGGAUAUGUCAUCGCCGUCCGACGGCCGGCGUCACAGAAGGGACAUGCA | 27.8 | 78.1 |  | 
48 | UUUGUGUCAGGAUAUGAGUCGUAGAACAAUAGUACUACGUCUCAGAAGGGACAUGAGGAUCACCCAUGUGCCUC | 35.4 | 281 |  | 
49 | UUUGUUUUGCAAGGAUAUGUUUAAUUUUAGUUUCCUUACACAUGAGGAUCACCCAUGUUAUACUUACAGAAGGUGCGUAAUUUG | 149 | 136 |  | 
50 | UUUGUUUUGGUAGGAUAUACUUUUAAUUUCUCUUUCCUUACAUGAGGAUCACCCAUGUUUACAUUGUAGAAGGACCACUUUGUU | 21.8 | 19.2 |  | 
51 | UUUUAACAUGAGGAUCACCCAUGUGAGGAUAUCGAAAUUUAUAUUAAUAUUAUUAUUUCGAGAAGGCACAUUUU | 136 | 137 |  | 
52 | UUUUAACAUGAGGAUCACCCAUGUGAGGAUAUCGAAAUUUAUAUUUAUAUUAAUUAUACGAGAAGGCACAUUUU | 79.2 | 104 |  | 
53 | UUUUAACAUGAGGAUCACCCAUGUGAGGAUAUCGAAAUUUAUAUUUAUAUUUAUAAAUCGAGAAGGCACAUUUU | 110 | 99.1 |  | 
54 | UUUUACAUAGGAUAUAGUUUGUUGUACAUGAGGAUCACCCAUGUUGUUGGUUGUGCUGUUCUAGAAGGAUGUUUCU | 44.4 | 33.8 |  | 
55 | UUUUAGACAGGAUAUACAUUUUUUUAUUUAUUUAUAAUAUUACAUGAGGAUCACCCAUGUAGAAGGGUCAUUUU | 39.3 | 31.2 |  | 

— the EternaBench riboswitch data
